# Source: PubChem BioAssay
# A selection: hits, their analogues and other compounds. The true share with any hit is near 2%.
# CCR6 antag – CCR6 (human) receptor antagonism; CHO-K1 CCR6 PathHunter beta-arrestin, luminescence, CCL20-stimulated; inhibition, % at 20 µM; 340,000 compounds, 0.49% hits;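 active means compounds whose inhibition of the agonist-driven luminescence signal at 20 µM reaches about 50%, limit read from the data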;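 further: cells stimulated with CCL20 at 14 nM final; plate controls were DMSO with CCL20 for no effect and DMSO without agonist for full effect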
# APJ ag – agonists of human APJ apelin receptor; P35414; CHO-K1 APJ PathHunter beta-arrestin, luminescence; 0% DMSO wells, 100% apelin; activation, % at 20 µM; 330,000 compounds, 0.11% hits; AID 2520;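 active means activation more than six SD over the plate average, tested at 20 µM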;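 further: 0% = DMSO alone and 100% = apelin-13 at 10 nM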
# Target sequence (P35414 whole entry, looked up): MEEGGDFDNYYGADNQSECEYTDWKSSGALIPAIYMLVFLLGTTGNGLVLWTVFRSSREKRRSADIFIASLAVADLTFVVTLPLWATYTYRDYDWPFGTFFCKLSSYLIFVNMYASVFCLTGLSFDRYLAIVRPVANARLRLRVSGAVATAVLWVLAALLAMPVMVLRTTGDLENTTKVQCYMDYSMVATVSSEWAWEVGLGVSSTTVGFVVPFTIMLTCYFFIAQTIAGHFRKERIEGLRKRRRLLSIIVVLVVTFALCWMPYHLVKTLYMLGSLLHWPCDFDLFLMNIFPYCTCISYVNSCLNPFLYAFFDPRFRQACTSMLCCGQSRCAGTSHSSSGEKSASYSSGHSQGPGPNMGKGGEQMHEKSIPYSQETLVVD
#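 Test system – PathHunter CHO-K1 APJ (AGTRL-1) beta-arrestin reporter cells · Input – 1000 cells/well · Compound – single test compound dose, 20 µM final, 1% DMSO · Times – compound stimulation 90 min at 25 °C, detection 60 min · Technique – beta-gal luminescence · Read-out basis – APJ–arrestin association signal · Control set – negative DMSO alone, positive Apelin-13 at 10 nM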
# FXN GAA850 act – increases GAA850 frataxin promoter reporter activity; HEK293 lucGAA850 FXN promoter luciferase reporter, 24 h; percent of 10 µM SAHA response; activation, % at 6 µM; 360,000 compounds, 0.56% hits;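 active means activation above the average of all compounds screened plus 3 SD, cutoff fixed separately per campaign, cut at about 7.5% in these data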;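 further: 0% = DMSO wells and 100% = 10 µM SAHA wells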
# EBI2 block – EBI2 (human) antagonism; P32249; EBI2 beta-arrestin recruitment, luminescence, 7a,25-OHC stimulated; inhibition, % at 5 µM; 360,000 compounds, 0.81% hits; AID 651636; in the data active means inhibition above about 38%;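 further: enzyme fragment complementation signal reports receptor beta-arrestin coupling in cells; 0% = agonist plus DMSO wells and 100% = wells without agonist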
# CXCR6 block – blocks human CXCR6 beta-arrestin recruitment | CHO-K1 PathHunter CXCR6 beta-arrestin, luminescence | AID 602244 | 360,000 compounds, 0.36% hits | inhibition, % at 20 µM; in the data active means inhibition above about 34%, passing the limit was not always enough;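 further: antagonist mode with CXCL16 agonist at 10 nM final; 0% = 10 nM CXCL16 with DMSO and 100% = unstimulated wells without agonist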
# APJ antag – APJ receptor antagonism; P35414; CHO-K1 APJ beta-arrestin complementation, luminescence; inhibition, % at 20 µM; 330,000 compounds, 0.32% hits;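 active means inhibition above about 40% at 20 µM, limit read from the data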;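 further: cells challenged with 10 nM apelin-13 agonist together with compound; plate controls were apelin-13 plus DMSO wells for no effect and DMSO wells lacking apelin-13 for full effect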
# APJ ag confirm – confirmation of human APJ apelin receptor agonists; shares compounds with APJ ag; CHO-K1 APJ PathHunter beta-arrestin, luminescence; activation, % at 20 µM; 310 compounds, 10% hits;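 active means activation above 40%, taking the highest of four retests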;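 further: plate controls were DMSO wells for no effect and apelin-13 at 10 nM for full effect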
# APJ antag conf – confirmation of human APJ apelin receptor antagonists | 950 compounds, 66% hits | APJ beta-arrestin recruitment, luminescence, antagonist mode | shares compounds with APJ antag | inhibition, % at 20 µM | AID 2766; in the data active means inhibition above about 50%
# CXCR6 confirm – confirmation of human CXCR6 receptor antagonists. shares compounds with CXCR6 block. CHO-K1 CXCR6 PathHunter beta-arrestin, luminescence. inhibition, % at 20 µM. 700 compounds, 65% hits;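 active means mean inhibition over four retests above 40%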;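 further: receptor stimulated with 10 nM CXCL16 agonist; beta-galactosidase fragment complementation upon beta-arrestin recruitment to receptor; plate controls were CXCL16 plus DMSO for no effect and DMSO without CXCL16 for full effect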
# Active calls of the source: *; nt = no result given.
SMILES,CCR6 antag,APJ ag,FXN GAA850 act,EBI2 block,CXCR6 block,APJ antag,APJ antag conf,others
CCOC(=O)c1c(NS(=O)(=O)c2ccccc2)n(CCCOC)c2nc3ccccc3nc12,60*,-7,0,8,18,50*,9,
CN1CC(C(=O)c2ccc(Cl)cc2)C(c2ccccc2F)C1 (configuration not stated),13,-4,3,8,8,7,nt,
COc1ccc(-n2nnnc2C(c2cccs2)N2CCC3(CC2)C(=O)NCN3c2ccccc2)cc1 (configuration not stated),nt,nt,nt,-3,10,nt,nt,
CCN1/C(=C/C=C/C2=[N+](CC)c3ccccc3C2(C)C)C(C)(C)c2ccccc21,nt,nt,-14,16,56*,nt,nt,
NC(N)=N/N=C/c1ccc(N(c2ccccc2)c2ccccc2)cc1,15,40*,3,-8,-13,-20,nt,APJ ag confirm=30
COc1ccc(-c2ccc3c(c2)CN(C(=O)NC2CCCCC2)Cc2cnnn2-3)cc1,nt,nt,nt,32,1,nt,nt,
C=C1C(=O)OC2CC(C)C3C=CC(=O)C3(C)C(O)C12 (configuration not stated),47,nt,-16,47*,29,nt,nt,
COC(=O)C1=C(c2ccccc2)C[C@@H]2CC[C@H]1N2C,-2,-4,-2,-8,-5,9,nt,
CC(=O)OC1CC2OC3C=C(C)CCC3(C)C1(C)C21CO1 (configuration not stated),nt,nt,-16,27,3,nt,nt,
COC(=O)C1=C(c2cc3ccccc3s2)C[C@@H]2CC[C@H]1N2C(=O)NC1CCCCC1,8,-5,0,3,6,28,nt,
CCCSc1nc(O)c(CC)c(=O)n1C(C)CC (configuration not stated),-7,60*,0,-15,-3,13,nt,APJ ag confirm=62*
C=CCC1(Cc2ccsc2)C(=O)NC(=O)NC1=O,-2,nt,0,3,-4,nt,nt,
Brc1ccc2[nH]cc(C=NN3CCCCCC3)c2c1,-1,nt,0,-11,-11,nt,nt,
C=C1C(=O)O[C@@H]2C[C@@H](C)[C@@H]3C=CC(=O)[C@@]3(C)[C@@H](OC(=O)CC(=O)O[C@H]3[C@@H]4C(=C)C(=O)O[C@@H]4C[C@@H](C)[C@@H]4C=CC(=O)[C@]43C)[C@H]12,98*,-9,-14,51*,92*,83*,115*,CXCR6 confirm=100*
C=C1C(=O)O[C@@H]2C[C@@H](C)[C@@H]3C4OC4C(=O)[C@@]3(C)[C@@H](O)[C@H]12 (some centres not stated),29,2,-14,42,34,42*,42,
CC(C)CCn1c(N)c(C(=O)NCc2cccs2)c2nc3ccccc3nc21,-10,-13,-2,16,1,55*,-3,
CCN1C(=O)C(=Cc2ccc(N3CCOCC3)o2)C(=O)N(CC)C1=S,14,-8,2,-12,-1,27,nt,
CCN(CC)C(=O)c1ccc(NC(=O)c2ccc(-n3cncn3)c([N+](=O)[O-])c2)cc1,0,11,1,3,0,-93,nt,
COc1ccc(C(=O)C2CCCN(CCO)C2)c(C)c1 (configuration not stated),-3,-2,1,1,14,111*,26,
O=C1NCN(c2ccccc2)C12CCN(C(c1cccc3ccccc13)c1nnnn1C1CCCC1)CC2 (configuration not stated),nt,nt,nt,-25,-1,nt,nt,
CCCCCn1c(NC(=O)c2ccco2)c(C(=O)OCC)c2nc3ccccc3nc21,38,-10,1,20,-4,49*,28,
OC(c1cccc(Cl)c1)(c1cccc(Cl)c1)C1CN2CCC1CC2 (configuration not stated),9,-4,-1,-9,3,24,nt,
CC12CC1(C)C(=O)N(c1cc(Cl)cc(Cl)c1)C2=O (configuration not stated),8,nt,1,-11,10,nt,nt,
